This is a sample that favours compounds with a hit; in the whole collection about 2.3% have one here.
TRPC4 agonist: activators of mouse TRPC4 channel | B-score at 10 µM | 0.49% of 310,000 active | Q9QUQ5 | HEK293 TRPC4beta/mu-opioid, Fluo4 calcium fluorescence; active compounds read high;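 active means B-score above 5 SD of library B-scores, and initial fluorescence ratio not above library mean plus 5 SD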;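 further: positive B-score marks a calcium rise read as TRPC4 activation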
Target sequence (Q9QUQ5 whole entry, looked up): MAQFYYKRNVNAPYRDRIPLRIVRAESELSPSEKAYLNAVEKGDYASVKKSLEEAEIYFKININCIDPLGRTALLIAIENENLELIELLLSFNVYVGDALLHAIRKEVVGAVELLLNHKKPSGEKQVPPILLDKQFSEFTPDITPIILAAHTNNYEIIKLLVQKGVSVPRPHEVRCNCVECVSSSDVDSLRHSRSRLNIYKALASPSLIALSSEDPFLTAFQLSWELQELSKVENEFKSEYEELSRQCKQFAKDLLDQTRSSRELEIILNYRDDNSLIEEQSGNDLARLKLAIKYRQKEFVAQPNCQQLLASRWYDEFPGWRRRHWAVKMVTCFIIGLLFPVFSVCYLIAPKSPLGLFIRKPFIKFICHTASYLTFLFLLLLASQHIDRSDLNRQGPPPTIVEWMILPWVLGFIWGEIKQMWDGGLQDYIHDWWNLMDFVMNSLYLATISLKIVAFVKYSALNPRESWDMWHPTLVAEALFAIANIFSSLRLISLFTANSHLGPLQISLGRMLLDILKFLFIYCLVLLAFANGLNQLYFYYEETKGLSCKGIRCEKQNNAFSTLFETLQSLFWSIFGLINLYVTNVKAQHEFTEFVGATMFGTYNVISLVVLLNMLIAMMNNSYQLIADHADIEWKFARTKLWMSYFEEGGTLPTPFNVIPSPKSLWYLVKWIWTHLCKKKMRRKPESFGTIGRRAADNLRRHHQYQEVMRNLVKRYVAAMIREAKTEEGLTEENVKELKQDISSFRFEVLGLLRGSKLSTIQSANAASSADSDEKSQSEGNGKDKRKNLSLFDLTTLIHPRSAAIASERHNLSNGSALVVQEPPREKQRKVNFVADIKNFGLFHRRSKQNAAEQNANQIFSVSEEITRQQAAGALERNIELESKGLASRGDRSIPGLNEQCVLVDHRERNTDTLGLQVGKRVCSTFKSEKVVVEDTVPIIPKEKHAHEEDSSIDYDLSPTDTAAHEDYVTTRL
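Test system: HEK293 cells stably co-expressing mouse TRPC4beta and mu-opioid receptor | Schedule: Fluo4 dye loading 45 min at room temperature, 110 s recording | Measured by: Kinetic Fluo4 calcium fluorescence, 5 s baseline at 1 Hz | Evaluation: B score of integrated ratio | Controls: Buffer (low) and maximal DAMGO (high)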
TRPC4 potent: TRPC4 (mouse) allosteric potentiation | B-score at 10 µM | 0.42% of 310,000 active | HEK293 TRPC4beta/mu-opioid, DAMGO EC20, Fluo-4 Ca2+ flux; active compounds read high;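 active means B-score of calcium response area above 5 SD of library B-scores, with initial fluorescence ratio within 5 SD of library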
TRPC6 inhibitor: mouse TRPC6 channel inhibition. B-score at 10 µM. HEK293-TRPC6, membrane potential dye, ACh-evoked depolarization; active compounds read low. AID 2553. Q61143. 1.1% of 310,000 active;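 active means B-score under library mean minus 3 SD, initial fluorescence not abnormally high, positive integrated signal ratio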;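 further: B-score derived from integrated fluorescence ratio over the kinetic read; more negative B-score means stronger inhibition of depolarization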
TRPC4 block: inhibitors of mouse TRPC4 channel; Q9QUQ5; HEK293 TRPC4beta/mu-opioid, DAMGO-evoked Fluo4 calcium flux; active compounds read low; B-score at 10 µM; 0.39% of 300,000 active; AID 2247;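 active means B-score over 3 SD under the library average, no early fluorescence shift, positive overall ratio signal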
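test system = HEK293 cells with stable TRPC4beta plus mu-opioid receptor expression | detection = Fluo4 Ca2+ flux fluorescence | read-out = integrated fluorescence ratio relative to baseline, converted to per-well B score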
TRPC6 activator: mouse TRPC6 channel activation; AID 2550; B-score at 10 µM; 0.13% of 310,000 active; HEK293-TRPC6 membrane potential dye fluorescence; active compounds read high;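 active means B-score of the integrated fluorescence ratio above library mean plus 3 SD, and starting fluorescence ratio within library mean plus 5 SD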;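 further: higher score means more depolarization so channel activation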
Numbers stand for hits; 0 = inactive.

SMILES | TRPC4 agonist | TRPC4 potent | TRPC6 inhibitor | TRPC4 block | TRPC6 activator
COc1cccc(CNC(=O)CCC2CCCN(Cc3cc(Cl)ccc3O)C2)c1 (stereo not given) | 0 | 0 | 0 | -7 | 0
CCOC(=O)C1CCCN(S(=O)(=O)CCNC(=O)c2ccc(F)cc2)C1 (stereo not given) | 0 | 0 | 0 | 0 | 0
CCOc1ccc(CCNC(=O)C2CCCN(c3nn4c(=O)cc(C)nc4s3)C2)cc1OCC (stereo not given) | 0 | 0 | 0 | 0 | 0
Cc1ccc(-n2cc(CNC(C)c3cnn(C)c3)c(-c3ccc(F)cc3)n2)cc1 (stereo not given) | 233 | 0 | 0 | 0 | 0
COc1ccccc1N1CCN(C(c2cccs2)C(C)NC(=O)c2cccs2)CC1 (stereo not given) | 84 | 0 | 0 | 0 | 0
Cc1cccc2cc(CN(CCCN(C)C)C(=S)NCCc3ccccc3)c(=O)[nH]c12 | 0 | 0 | 0 | -6 | 0
Cc1ccc(-c2nc(C)sc2CC(=O)OCC(=O)Nc2cccc([N+](=O)[O-])c2)cc1 | 0 | 0 | 0 | 0 | 0
Cc1ccc(Cl)cc1NC(=O)Cn1cc2c(n1)CCCC2 | 0 | 0 | 0 | 0 | 0
CCOC(=O)Cc1csc(NC(=O)NC2(C(F)(F)F)Oc3cc(Cl)c(Cl)cc3O2)n1 | 0 | 0 | 0 | -7 | 0
CN(CC(=O)Nc1ccc(F)cc1)C(=O)COC(=O)c1ccccc1 | 0 | 106 | 0 | 0 | 0
CCOc1ccc(-n2c(C)c(C(C)=O)c3cc(O)ccc32)cc1 | 0 | 11 | 0 | 0 | 0
CCOc1ncccc1C(=O)NCc1ccccc1 | 0 | 0 | 0 | 0 | 0
CCN(CC)S(=O)(=O)c1cccc(C(=O)NCC(c2ccccc2)N(C)C)c1 (stereo not given) | 79 | 0 | 0 | 0 | 0
CNC(=S)N/N=C(\C)c1ccc(C(C)(C)C)cc1 | 0 | 11 | 0 | 0 | 0
O=C(Nc1nc(N2C(=O)c3ccccc3C2=O)n(-c2ccccc2)n1)c1ccc(Cl)cc1 | 47 | 0 | 0 | -6 | 0
COc1ccc(N2C(=O)C3CCCN3C2c2ccc(C)o2)cc1Cl (stereo not given) | 0 | 0 | 0 | 0 | 0
COc1cc(C2N(c3ccc(Cl)cc3)C(=O)C3CCCN32)cc(OC)c1OC (stereo not given) | 0 | 0 | 0 | 0 | 0
COc1ccc(C(=O)NC(=S)NNC(=O)COc2ccccc2)cc1 | 0 | 0 | 0 | 0 | 0
O=C(CSCc1cccc(Cl)c1)N1CCN(Cc2ccc3c(c2)OCO3)CC1 | 0 | 0 | 0 | -7 | 0
CC(Sc1nnnn1-c1ccccc1)C(=O)Nc1ccc(N2CCN(C)CC2)cc1 (stereo not given) | 47 | 0 | 0 | 0 | 0
CCN1CCN(c2nc(C)c3c(n2)CC(C)CC3=O)CC1 (stereo not given) | 0 | 15 | 0 | 0 | 0
CCCCOc1ccc(Nc2cc(Cl)ccc2C(=O)O)cn1 | 0 | 0 | 0 | -7 | 0
CCOCCCn1cnc2c(c1=O)c1nc3ccccc3nc1n2-c1ccc(C)cc1 | 0 | 0 | 0 | -8 | 0
O=C(CN1CCCCC1)N=Nc1c(O)[nH]c2ccccc12 | 0 | 0 | 0 | -8 | 0
Cc1nn(-c2cccc(Cl)c2)c2nc(-c3ccco3)cc(C(=O)O)c12 | 0 | 0 | 0 | 0 | 0
SMILES | TRPC4 agonist | TRPC4 potent | TRPC6 inhibitor | TRPC4 block | TRPC6 activator
O=C(Nc1cc(Cl)ccc1F)C1=COCCO1 | 0 | 0 | 0 | 0 | 0
Cc1ccc2nc(N(CCCN(C)C)C(=O)c3ccc(S(=O)(=O)N4CCc5ccccc5C4)cc3)sc2c1 | 129 | 0 | 0 | 0 | 0
CN1CCN(CC(=O)Nc2c(C#N)cnn2-c2ccccc2)CC1 | 59 | 0 | 0 | 0 | 0
COc1ccc(C(=O)NNC(=O)C2CCN(S(=O)(=O)c3ccc(C)cc3)CC2)cc1 | 0 | 0 | 0 | 0 | 0
CC1CC(C)(C)NC(=S)N1CCCC(=O)NCCc1ccc(Cl)cc1 (stereo not given) | 0 | 0 | 0 | 0 | 0
CCn1cc(CN2CCC(C(=O)Nc3ccc(Oc4ccccc4)nc3)CC2)cn1 | 0 | 0 | 0 | 0 | 0
CCCn1c(CN2CCN(c3cccc(Cl)c3)CC2)nc2c1c(=O)n(C)c(=O)n2C | 0 | 12 | 0 | 0 | 0
c1cncc(CNc2nc(-c3cccnc3)nc3ccccc23)c1 | 0 | 0 | 0 | 0 | 0
CCOC(=O)C1(Cc2ccccc2)CCN(Cc2cccn2-c2nccs2)CC1 | 46 | 0 | 0 | 0 | 0
Brc1ccc2[nH]c3c(NCc4ccccn4)ncnc3c2c1 | 61 | 0 | 0 | 0 | 0

Assay outcomes (PubChem)
